For the assay, the system named is L5178Y. Kind of assay: Compound was tested in vitro for concentration required to decrease 50% growth rate of murine leukemia L5178Y/R cell culture. It is filed as functional, Mus musculus. The gist of the method: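 Seeded at 4.0-6.0 × 10^4 cells/mL in duplicate. Drug added 1:10, at least eight concentrations, for 48 h of continuous exposure under 5% CO2. Cells counted by Coulter counter. ID50 is the concentration that halves the growth rate (doubles the generation time), read from the dose-response curve.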

Each structure is given as a SMILES string.

On to `CCCCCCCCCOc1cccc(N2C(N)=NC(N)=NC2(C)C)c1`, for which the “Log 1/C” value was 6.57. With `CC(C)c1cccc(OCc2cccc(N3C(N)=NC(N)=NC3(C)C)c2)c1` the figure was 5.87. For the compound `CC1(C)N=C(N)N=C(N)N1c1cccc(CNc2cc(C(N)=O)cc(C(N)=O)c2)c1`, the “Log 1/C” value turned out to be 3.79. To `Cc1cccc(OCc2cccc(N3C(N)=NC(N)=NC3(C)C)c2)c1` belongs 5.59; to `CC1(C)N=C(N)N=C(N)N1c1cccc(COc2cccc(NC(N)=O)c2)c1`, 4.74; to `CC1(C)N=C(N)N=C(N)N1c1cccc(OCCOc2cccc(C(F)(F)F)c2)c1`, 5.85. With `CC(=O)Nc1cccc(OCc2cccc(N3C(N)=NC(N)=NC3(C)C)c2)c1` the figure was 4.95; with `CC1(C)N=C(N)N=C(N)N1c1cccc([N+](=O)[O-])c1`, 5.03.

Take `CC1(C)N=C(N)N=C(N)N1c1cccc(CSc2ccccc2)c1`: the “Log 1/C” value stood at 6.2.

Regarding `CC1(C)N=C(N)N=C(N)N1c1cccc(C(O)c2ccccc2)c1` (configuration not stated), the “Log 1/C” value is 4.17. Turning to `CC1(C)N=C(N)N=C(N)N1c1cccc(OCCOc2ccccc2)c1`, the “Log 1/C” value was 5.02.

For the compound `CC1(C)N=C(N)N=C(N)N1c1cccc(F)c1`, the “Log 1/C” value amounted to 5.24. With `CC(C)(C)c1cccc(N2C(N)=NC(N)=NC2(C)C)c1` the figure was 6.03. With `CC1(C)N=C(N)N=C(N)N1c1cccc(Br)c1` the figure was 5.9.

In the case of `CC1(C)N=C(N)N=C(N)N1c1cccc(I)c1`, the “Log 1/C” value is reported as 5.91. To `CC1(C)N=C(N)N=C(N)N1c1cccc(OCc2ccc(Cl)c(Cl)c2)c1` belongs 5.8; to `CCCCCCCCCCCOc1cccc(N2C(N)=NC(N)=NC2(C)C)c1`, 6.38. To `CC1(C)N=C(N)N=C(N)N1c1cccc(COc2ccccc2)c1` belongs 5.67; to `CCc1cccc(OCc2cccc(N3C(N)=NC(N)=NC3(C)C)c2)c1`, 5.74.

With `CC1(C)N=C(N)N=C(N)N1c1cccc(COc2cccc(C#N)c2)c1`, the “Log 1/C” value came to 5.25. For `CCCCCCCCCCCCOc1cccc(N2C(N)=NC(N)=NC2(C)C)c1`, the “Log 1/C” value is given as 6.24. With `CCCCCCCCCCCCCOc1cccc(N2C(N)=NC(N)=NC2(C)C)c1` the figure was 6.52. For the compound `CCCCCCc1cccc(N2C(N)=NC(N)=NC2(C)C)c1`, the “Log 1/C” value stood at 6.39. On to `CC(C)(C)c1cccc(OCc2cccc(N3C(N)=NC(N)=NC3(C)C)c2)c1`, for which the “Log 1/C” value stood at 6.08.

`CC1(C)N=C(N)N=C(N)N1c1cccc(COc2cccc(NC(=N)S)c2)c1`: the “Log 1/C” value stood at 4.01.

On to `CCCCCCCCCCCCCCOc1cccc(N2C(N)=NC(N)=NC2(C)C)c1`, for which the “Log 1/C” value is 6.49. To `CC1(C)N=C(N)N=C(N)N1c1cccc(COc2cccc(Cl)c2)c1` belongs 5.93.

Turning to `COc1cccc(OCc2cccc(N3C(N)=NC(N)=NC3(C)C)c2)c1`, the “Log 1/C” value turned out to be 5.36. For `CC1(C)N=C(N)N=C(N)N1c1cccc(COc2cccc(CO)c2)c1`, the “Log 1/C” value turned out to be 4.77. To `CN(C)C(=O)c1cccc(COc2ccc(N3C(N)=NC(N)=NC3(C)C)cc2Cl)c1` belongs 5.4; to `CC1(C)N=C(N)N=C(N)N1c1cccc(OCCCCOc2cccc(C(F)(F)F)c2)c1`, 6.28; to `CC(=O)c1cccc(N2C(N)=NC(N)=NC2(C)C)c1`, 4.56. With `CC1(C)N=C(N)N=C(N)N1c1cccc(OCCCCOc2ccccc2)c1` the figure was 5.3; with `Cc1cccc(N2C(N)=NC(N)=NC2(C)C)c1`, 4.97. Take `CC1(C)N=C(N)N=C(N)N1c1cccc(OCc2ccccc2)c1`: the “Log 1/C” value turned out to be 5.19. With `CCCCOc1cccc(N2C(N)=NC(N)=NC2(C)C)c1` the figure was 5.95; with `CN(Cc1cnc2nc(N)nc(N)c2n1)c1ccc(C(=O)N[C@@H](CCC(=O)O)C(=O)O)cc1` [METHOTREXATE], 2.9.

The values are drawn from ChEMBL document CHEMBL1122007, “A comparison of the inhibition of growth of methotrexate-resistant and -sensitive leukemia cells in culture by triazines. Evidence for a new mechanism of cell resistance to methotrexate” (1982).
